ChEMBL document CHEMBL4834426, “Antimalarial Benzimidazole Derivatives Incorporating Phenolic Mannich Base Side Chains Inhibit Microtubule and Hemozoin Formation: Structure-Activity Relationship and In Vivo Oral Efficacy Studies” (J Med Chem, 2021)

Key:
Plasmodium falciparum [1] = assay: Antimalarial activity against asexual blood stage drug-sensitive Plasmodium falciparum NF54 infected in erythrocytes assessed as reduction in parasitemia incubated up to 72 hrs by [3H]hypoxanthine incorporation assay; type: functional, organism-based
Method in brief: (§1)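 [³H]-Hypoxanthine incorporation assay (modified) on asexual blood-stage P. falciparum in vitro. IC₅₀ values are means of ≥2 independent experiments.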

Plasmodium falciparum [2] = assay: Antimalarial activity against asexual blood stage multi drug-resistant Plasmodium falciparum K1 infected in erythrocytes assessed as reduction in parasitemia incubated up to 72 hrs by [3H]hypoxanthine incorporation assay; type: functional, organism-based; method in brief: as §1
[3] = Resistance index, ratio of IC50 for antimalarial activity against asexual blood stage multi drug-resistant Plasmodium falciparum K1 to IC50 for antimalarial activity against asexual blood stage drug-sensitive Plasmodium falciparum NF54; type: functional
Method in brief: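 Resistance index is IC₅₀(K1)/IC₅₀(NF54). Both IC₅₀s came from the [³H]-hypoxanthine incorporation assay, as means of ≥2 independent experiments.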

Plasmodium falciparum [4] = assay: Antiplasmodial activity against […] Plasmodium falciparum NF54 early gametocytes transfected with GFP-Luc […] at 5 uM incubated for 48 hrs by microscopy based luciferase reporter gene assay relative to control; type: functional
Method in brief: (§2)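 NF54-Pfs16-GFP-Luc gametocytes, assays set up day 5 (early, stage II/III) or day 10 (late, stage IV/V). Culture at 2−3% gametocytemia, 1.5% hematocrit, 48 h drug exposure at 37 °C under 90% N₂/5% O₂/5% CO₂. Lysates mixed with luciferin; bioluminescence read with 10 s integration. Dual-point: one biological repeat in technical triplicate. Methylene blue (5 μM) reference.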

Plasmodium falciparum [5] = assay: Antiplasmodial activity against […] Plasmodium falciparum NF54 early gametocytes transfected with GFP-Luc […] at 1 uM incubated for 48 hrs by microscopy based luciferase reporter gene assay relative to control; type: functional; method in brief: as §2
Plasmodium falciparum [6] = assay: Antiplasmodial activity against […] Plasmodium falciparum NF54 late gametocytes transfected with GFP-Luc […] at 5 uM incubated for 48 hrs by microscopy based luciferase reporter gene assay relative to control; type: functional; method in brief: as §2
Plasmodium falciparum [7] = assay: Antiplasmodial activity against […] Plasmodium falciparum NF54 late gametocytes transfected with GFP-Luc […] at 1 uM incubated for 48 hrs by microscopy based luciferase reporter gene assay relative to control; type: functional; method in brief: as §2
CHO = assay: Cytotoxicity against CHO cells assessed as inhibition of cell viability by MTT assay; type: cell-based; conditions: Cricetulus griseus
[8] = Selectivity index, ratio of IC50 for Cytotoxicity against CHO cells assessed as inhibition of cell viability by MTT assay to IC50 for antimalarial activity against asexual blood stage Plasmodium falciparum NF54 assessed as reduction in parasitemia incubated up to 72 hrs by [3H]hypoxanthine incorporation assay; type: toxicity, cell-based; conditions: hamster, read-out: Selectivity Index
Method in brief: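 Selectivity index is IC₅₀(CHO)/IC₅₀(NF54). […] IC₅₀ came from nonlinear dose-response fitting. Parasite IC₅₀ came from the [³H]-hypoxanthine assay.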

Plasmodium falciparum [9] = assay: Antiplasmodial activity against […] Plasmodium falciparum NF54 early gametocytes transfected with GFP-Luc […] incubated for 48 hrs by microscopy based luciferase reporter gene assay relative to control; type: functional, organism-based; conditions: NF54, 48 h
Method in brief: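 Transgenic NF54-Pfs16-GFP-Luc gametocytes, read by luciferase reporter. Early assays were set up on day 5 (50% stage II/50% stage III) and late assays on day 10 (40% stage IV/60% stage V). Luciferin was added to lysates at room temperature and bioluminescence read. Methylene blue (5 μM) was the reference. Single-point screens at 1 and 5 μM used n=1 in technical triplicate. IC₅₀ came from a normalized nonlinear fit, n≥3 in triplicate.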

Compound | IC50 (Plasmodium falciparum [1]) [nM] | IC50 (Plasmodium falciparum [2]) [nM] | Ratio IC50 [3] | inhibition at 5 µM (Plasmodium falciparum [4]) [%] | inhibition at 1 µM (Plasmodium falciparum [5]) [%] | inhibition at 5 µM (Plasmodium falciparum [6]) [%] | inhibition at 1 µM (Plasmodium falciparum [7]) [%] | IC50 (CHO) [nM] | selectivity ratio at 72 h [8] | IC50 (Plasmodium falciparum [9]) [nM]
CC(C)(C)NCc1cc(Cl)cc(Nc2nc3cc(F)c(F)cc3[nH]2)c1O | 260 | 530 | 2.4 | 16 | 0 | 0 | 0 | 39700 | 153 | –
CCN(CC)Cc1cc(Nc2nc3ccccc3n2Cc2ccc(F)cc2)ccc1O | 680 | 1950 | 2.87 | 59 | 33 | 39 | 11 | 12000 | 17.6 | –
CCN(CC)Cc1ccc(C)c(Nc2nc3ccccc3[nH]2)c1O | 860 | 1620 | 1.88 | 32 | 3 | 31 | 34 | > 50000 | > 58 | –
CCN(CC)Cc1ccc(Nc2nc3ccccc3n2Cc2ccc(C#N)cc2)cc1O | 370 | 760 | 2.05 | 44 | 38 | 21 | – | 39000 | 106 | –
Cc1cc(CN)c(O)c(Nc2nc3ccccc3n2Cc2ccc(C(F)(F)F)cc2)c1 | 5470 | – | – | 38 | 20 | 0 | 0 | 47600 | 10.4 | –
CCN(CC)Cc1cc(Nc2nc3ccccc3n2Cc2ccc(C#N)cc2)ccc1O | 470 | 1970 | 4.19 | 23 | 20 | 35 | – | > 50000 | > 106 | –
CCN(CC)Cc1cc(Nc2nc3ccccc3[nH]2)ccc1O | 800 | 7270 | 9.09 | 9 | 30 | 28 | 0 | > 50000 | > 62 | –
CCN(CC)Cc1c(Cl)ccc(Nc2nc3ccccc3n2Cc2ccc(C(F)(F)F)cc2)c1O | 1840 | 380 | 0.21 | 59 | 7 | 1 | 5 | > 50000 | > 27 | 3060
CC(C)(C)NCc1cc(C(C)(C)C)cc(Nc2nc3ccccc3[nH]2)c1O | 80 | 250 | 3.12 | 56 | 30 | 0 | 0 | 30500 | > 380 | –
Cc1cc(CNC(C)(C)C)c(O)c(Nc2nc3ccccc3[nH]2)c1 | 200 | 790 | 3.95 | 47 | 0 | 39 | 22 | 33300 | 166 | –
CCN(CC)Cc1cc(C)cc(Nc2nc3ccccc3[nH]2)c1O | 230 | 420 | 1.83 | 44 | 1 | 37 | – | > 50000 | > 217 | –
CCN(CC)Cc1ccc(Nc2nc3ccccc3n2Cc2ccc(F)cc2)cc1O | 640 | 1280 | 2 | 15 | 12 | 36 | 31 | 45800 | 71.5 | –
Cc1cc(CNC(C)(C)C)c(O)c(Nc2nc3c(Cl)cc(Cl)cc3[nH]2)c1 | 220 | 400 | 1.81 | 0 | 0 | 0 | 0 | 25800 | 117 | –
Cc1cc(CNC(C)(C)C)c(O)c(Nc2nc3cc(F)c(F)cc3[nH]2)c1 | 260 | 830 | 3.19 | 31 | 0 | 0 | 0 | 16600 | 64 | –
CCN(CC)Cc1cccc(Nc2nc3ccccc3[nH]2)c1O | 560 | 770 | 1.38 | 0 | 3 | 34 | – | > 50000 | > 89 | –
CCN(CC)Cc1cc(C)cc(Nc2nc3ccccc3n2Cc2ccc(C#N)cc2)c1O | 650 | 460 | 0.71 | 98 | 39 | 52 | 15 | 14200 | 21.8 | –
CCN(CC)Cc1ccc(C)c(Nc2nc3ccccc3n2Cc2ccc(F)cc2)c1O | 2270 | 1320 | 0.58 | 24 | 14 | 39 | 0 | > 50000 | > 22 | –
CN(C)c1ccc2nc3ccc(N(C)C)cc3[s+]c2c1 [METHYLENE BLUE ANHYDROUS] | – | – | – | – | 93 | – | 90 | – | – | –
CC(C)(C)NCc1cc(C(C)(C)C)cc(Nc2nc3cc(F)c(F)cc3[nH]2)c1O | 150 | 280 | 1.87 | 0 | 0 | 0 | 0 | 34200 | 228 | –
CCN(CC)Cc1ccc(C)c(Nc2nc3ccccc3n2Cc2ccc(C#N)cc2)c1O | 870 | 830 | 0.95 | 96 | 19 | 22 | 0 | > 50000 | > 57 | –
CCN(CC)Cc1ccc(Nc2nc3ccccc3n2Cc2ccc(C(F)(F)F)cc2)cc1O | 470 | 870 | 1.85 | 41 | 36 | 24 | 2 | 41500 | 88.3 | –
CCN(CC)Cc1ccc(C)c(Nc2nc3ccccc3n2Cc2ccc(C(F)(F)F)cc2)c1O | 2880 | 940 | 0.33 | 90 | 18 | 43 | 29 | 33900 | 11.8 | –
CCN(CC)Cc1ccc(Nc2nc3ccccc3[nH]2)cc1O | 1880 | > 10000 | > 5.32 | – | – | – | – | > 50000 | > 26 | –
CCN(CC)Cc1cccc(Nc2nc3ccccc3n2Cc2ccc(C#N)cc2)c1O | 1000 | 660 | 0.66 | 69 | 47 | 43 | – | > 50000 | > 50 | –
CCN(CC)Cc1cc(Nc2nc3ccccc3n2Cc2ccc(C(F)(F)F)cc2)ccc1O | 390 | 1690 | 4.33 | 48 | 34 | 45 | 31 | 17500 | 44.9 | –
CC(C)(C)NCc1cc(Cl)cc(Nc2nc3ccccc3[nH]2)c1O | 270 | 630 | 2.33 | 0 | 0 | 0 | 0 | > 50000 | > 185 | –
